Measured values of several laboratories.
Lines come from different studies, so protocols differ.
Target: Serine/threonine-protein kinase PLK3 (PLK3, Homo sapiens, UniProt Q9H4B4)

With N#CC1(c2ccccn2)CCN(Cc2cc(C(=O)O)c(=O)n3ccccc23)CC1 the remaining binding was 85% (cell-free assay, competition with immobilised ligand; 1 µM).
With Nc1ncc(-c2nc(N3CCOCC3)nc(N3CCOCC3)n2)c(C(F)F)n1 the remaining binding was 83% (binding, competition with immobilised ligand; 10 µM).
With CC(C)(C)c1cc(C=C(C#N)C#N)cc(Br)c1O the remaining activity was 94.6% (enzyme activity, inhibitor; 0.5 µM).
Cn1cc(-c2cc(F)cc(N3CCn4c(cc5c4CCCC5)C3=O)c2CO)cc(Nc2ccc(N3CCN(C4COC4)CC3)cn2)c1=O gave an inhibition of 10% (enzyme activity, inhibitor; 0.1 µM).
With COc1ncccc1-c1cnn2ccc(N3CCN(C(=O)OC(C)C)CC3)nc12 the remaining binding was 100% (binding, competition with immobilised ligand; 1 µM).
The remaining signal of O=c1[nH]c2ccccc2n1C1CCN(Cc2ccc(-c3[nH]c4cc5ncnc5cc4nc3-c3ccccc3)cc2)CC1 is reported as 99.1% (cell-free assay; 0.5 µM).
With Cn1cc(-c2cccc(N3CCc4c(sc5c4CC(C)(C)C5)C3=O)c2CO)cc(Nc2ccncn2)c1=O the inhibition was -15% (enzyme activity, inhibitor; 1 µM).
Cn1cncc1[C@@](O)(COc1ccc(C#N)cc1-c1ccc(OC(F)(F)F)cc1)c1ccc(C#N)cc1 has a remaining binding of 88% (cell-free assay, competition with immobilised ligand; 1 µM).
The inhibition of COc1cc(Nc2ncc(F)c(Nc3ccc4c(n3)NC(=O)C(C)(C)O4)n2)cc(OC)c1OC is reported as 100% (binding; 10 µM).
With Cc1nn(C)cc1-c1nc2c(N3CCN(Cc4ccc(Cl)cc4)CC3)c(Cl)cnc2[nH]1 the remaining binding was 88% (binding, competition with immobilised ligand; 1 µM).
